In brackets after ≈: the same amount, converted by molar mass.
Legend:
Assay type in all cases: functional, cell-based
HCT-116 = test: Cytotoxicity against human HCT116 cells after 48 hrs by sulforhodamine B assay; settings: HCT-116, 48 h
How it was run: (§1)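 Cells seeded at 10^4 per well and allowed to attach for 24 h, then exposed to compound at 0, 1, 2.5, 5 and 10 μg/ml, triplicate wells per dose, 48 h at 37 °C, 5% CO2. Fixed, stained with sulforhodamine B, excess dye removed with acetic acid, bound dye dissolved in Tris EDTA, absorbance read. IC50 (μg/ml, 50% survival reduction) taken from triplicate dose–response curves.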

MCF7 = test: Cytotoxicity against human MCF7 cells after 48 hrs by sulforhodamine B assay; settings: MCF7, 48 h; how it was run: as §1
HepG2 = test: Cytotoxicity against human HepG2 cells after 48 hrs by sulforhodamine B assay; settings: HepG2, 48 h; how it was run: as §1

COc1ccccc1C1=CS/C(=C(\C#N)c2nc3cc(C(=O)O)ccc3[nH]2)N1c1ccc(Br)cc1
IC50 (HCT-116): 3.75 µg/mL (≈ 6.88 µM) | IC90 (HCT-116): 12.1 µg/mL (≈ 22.1 µM) | IC50 (MCF7): 2.85 µg/mL (≈ 5.23 µM) | IC90 (MCF7): 13.2 µg/mL (≈ 24.3 µM) | IC50 (HepG2): 3.16 µg/mL (≈ 5.79 µM) | IC90 (HepG2): 9.31 µg/mL (≈ 17.1 µM)

Nc1c(-c2nc3cc(C(=O)O)ccc3[nH]2)sc(=S)n1Cc1ccccc1
IC50 (HCT-116): 4.23 µg/mL (≈ 11.1 µM) | IC90 (HCT-116): 14 µg/mL (≈ 36.7 µM) | IC50 (MCF7): 3.51 µg/mL (≈ 9.18 µM) | IC90 (MCF7): 14.1 µg/mL (≈ 36.8 µM) | IC50 (HepG2): 0.55 µg/mL (≈ 1.44 µM) | IC90 (HepG2): 7.53 µg/mL (≈ 19.7 µM)

N#C/C(=C\c1ccc(F)cc1)c1nc2cc(Cl)ccc2[nH]1
IC50 (HCT-116): 8.4 µg/mL (≈ 28.2 µM) | IC90 (HCT-116): 14.8 µg/mL (≈ 49.8 µM) | IC50 (MCF7): 3.41 µg/mL (≈ 11.5 µM) | IC90 (MCF7): 13.3 µg/mL (≈ 44.8 µM) | IC50 (HepG2): 0.55 µg/mL (≈ 1.85 µM) | IC90 (HepG2): 7.62 µg/mL (≈ 25.6 µM)

N#CC(=C1CCCCC1)c1nc2cc(C(=O)O)ccc2[nH]1
IC50 (HCT-116): 8.25 µg/mL (≈ 29.3 µM) | IC90 (HCT-116): 14.2 µg/mL (≈ 50.4 µM) | IC50 (MCF7): 2.15 µg/mL (≈ 7.64 µM) | IC90 (MCF7): 11.7 µg/mL (≈ 41.6 µM) | IC50 (HepG2): 1.65 µg/mL (≈ 5.87 µM) | IC90 (HepG2): 8.61 µg/mL (≈ 30.6 µM)

N#C/C(=C1\SCC(=O)N1c1ccccc1)c1nc2cc(Cl)ccc2[nH]1
IC50 (HCT-116): 3.72 µg/mL (≈ 10.1 µM) | IC90 (HCT-116): 12 µg/mL (≈ 32.8 µM) | IC50 (MCF7): 2.83 µg/mL (≈ 7.71 µM) | IC90 (MCF7): 12.6 µg/mL (≈ 34.4 µM) | IC50 (HepG2): 0.93 µg/mL (≈ 2.54 µM) | IC90 (HepG2): 7.89 µg/mL (≈ 21.5 µM)

N#C/C(=C1\SCCCN1c1ccccc1)c1nc2cc(C(=O)O)ccc2[nH]1
IC50 (HCT-116): 9.39 µg/mL (≈ 24.9 µM) | IC90 (HCT-116): 14.7 µg/mL (≈ 39.1 µM) | IC50 (MCF7): 4.04 µg/mL (≈ 10.7 µM) | IC90 (MCF7): 15 µg/mL (≈ 39.9 µM) | IC50 (HepG2): 1.87 µg/mL (≈ 4.97 µM) | IC90 (HepG2): 8.8 µg/mL (≈ 23.4 µM)

N#C/C(=C1\SC(=O)CN1C1CCCCC1)c1nc2cc(C(=O)O)ccc2[nH]1
IC50 (HCT-116): 5.52 µg/mL (≈ 14.4 µM) | IC90 (HCT-116): 14.1 µg/mL (≈ 36.9 µM) | IC50 (MCF7): 3.83 µg/mL (≈ 10 µM) | IC90 (MCF7): 15 µg/mL (≈ 39.3 µM) | IC50 (HepG2): 1.35 µg/mL (≈ 3.53 µM) | IC90 (HepG2): 9.15 µg/mL (≈ 23.9 µM)

COc1cccc2c1C(=O)c1c(O)c3c(c(O)c1C2=O)C[C@@](O)(C(=O)CO)C[C@@H]3O[C@H]1C[C@H](N)[C@H](O)[C@H](C)O1 [DOXORUBICIN]
IC50 (HCT-116): 0.65 µg/mL (≈ 1.2 µM) | IC90 (HCT-116): 7.32 µg/mL (≈ 13.5 µM) | IC90 (MCF7): 8.77 µg/mL (≈ 16.1 µM) | IC50 (HepG2): 0.59 µg/mL (≈ 1.09 µM) | IC90 (HepG2): 6.82 µg/mL (≈ 12.5 µM)
